Results: ChEMBL document CHEMBL1125291, “New 8-(trifluoromethyl)-substituted quinolones. The benefits of the 8-fluoro group with reduced phototoxic risk” (1992)
Values after ≈ are worked out from the molar mass of the structure shown. Values joined by “and” are separate entries in the source; they are usually repeats but may differ in a detail not shown here. Equal entries are not always repeated.

Tests used:
Escherichia coli [1] = test: Minimum inhibitory concentration (MIC) against gram negative bacteria Escherichia coli Vogel.; format: functional; settings: Escherichia coli; read-out: MIC
Outline: (§1)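 MICs were determined by standard broth microtitration against 11 Gram-positive and Gram-negative organisms, in µg/mL. Values come from duplicate or triplicate experiments and are accurate to ±50%.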

Pseudomonas aeruginosa [2] = test: In vivo efficacy (s.c.) against Pseudomonas aeruginosa in mouse protection test; format: functional; settings: Pseudomonas aeruginosa, sc; read-out: PD50
Outline: (§2)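 Acute lethal systemic infections in female Charles River CD-1 mice. A single dose was given at challenge, orally by gavage or by subcutaneous injection. PD50 (median protective dose, mg/kg) was determined.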

Mus musculus [3] = test: Maximum tolerance dose was measured for phototoxic skin reaction by sc administration; format: functional
Outline: (§3)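 Depilated female CD-1 mice got a single oral (gavage) or subcutaneous dose, then UVA (320–400 nm) exposure for 3 h starting 1 h post-dose. This was repeated for up to 4 consecutive days. Initial doses were 30, 100 and 300 mg/kg. PTD50 was derived by probit. First day of positive reaction and no-effect dose were taken from the raw data.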

Mus musculus [4] = species on record: Mus musculus; test: Dose required to induce phototoxic reaction in 50% of mice by probit method at different dosage forms.; format: functional
Streptococcus pneumoniae [5] = test: In vivo efficacy (s.c.) against Streptococcus pneumoniae SV-1 in mouse protection test; format: functional; settings: Streptococcus pneumoniae, sc; read-out: PD50; outline: as §2
Staphylococcus aureus [6] = test: Minimum inhibitory concentration (MIC) against gram positive bacteria Staphylococcus aureus UC-76.; format: functional; settings: Staphylococcus aureus; read-out: MIC; outline: as §1
Streptococcus pyogenes [7] = test: Minimum inhibitory concentration (MIC) against gram positive bacteria Streptococcus pyogenes C-203.; format: functional; settings: Streptococcus pyogenes; read-out: MIC; outline: as §1
Mus musculus [8] = species on record: Mus musculus; test: Dose which has no effect to induce phototoxic reaction in 50% of mice by probit method.; format: functional
Streptococcus pneumoniae [9] = test: In vivo efficacy (orally) against Streptococcus pneumoniae SV-1 in mouse protection test; format: functional; settings: Streptococcus pneumoniae, po; read-out: PD50; outline: as §2
Pseudomonas aeruginosa [10] = test: Minimum inhibitory concentration (MIC) against gram negative bacteria Pseudomonas aeruginosa UI-18.; format: functional; settings: Pseudomonas aeruginosa; read-out: MIC; outline: as §1
Escherichia coli [11] = test: In vivo efficacy in mouse protection test in Escherichia coli Vogel dose administered orally by gavage.; format: functional; settings: Escherichia coli, po; read-out: PD50; outline: as §2
Streptococcus pyogenes [12] = test: In vivo efficacy (s.c.) against Streptococcus pyogenes C-203 in mouse protection test; format: functional; settings: Streptococcus pyogenes, sc; read-out: PD50; outline: as §2
Streptococcus pyogenes [13] = test: In vivo efficacy (orally) against Streptococcus pyogenes C-203 in mouse protection test; format: functional; settings: Streptococcus pyogenes, po; read-out: PD50; outline: as §2
Klebsiella pneumoniae = test: Minimum inhibitory concentration (MIC) against gram negative bacteria Klebsiella pneumoniae MGH-2.; format: functional; settings: Klebsiella pneumoniae; read-out: MIC; outline: as §1
Escherichia coli [14] = test: In vivo efficacy in mouse protection test in Escherichia coli Vogel administered by subcutaneous injection.; format: functional; settings: Escherichia coli, sc; read-out: PD50; outline: as §2
Streptococcus pneumoniae [15] = test: Minimum inhibitory concentration (MIC) against gram positive bacteria Streptococcus pneumoniae SV-1.; format: functional; settings: Streptococcus pneumoniae; read-out: MIC; outline: as §1
Escherichia coli [16] = test: Minimum inhibitory concentration (MIC) against gram negative bacteria Escherichia coli H-560.; format: functional; settings: Escherichia coli; read-out: MIC; outline: as §1
Enterococcus faecalis = test: Minimum inhibitory concentration (MIC) against gram positive bacteria Streptococcus faecalis MGH-2.; format: functional; settings: Enterococcus faecalis; read-out: MIC; outline: as §1
Mus musculus [17] = test: Maximum tolerance dose was measured for phototoxic skin reaction by po administration; format: functional
[18] = Minimum inhibitory concentration (MIC) against gram negative bacteria Prot. rettgeri M-1771.; format: functional, Providencia rettgeri; settings: Providencia rettgeri; read-out: MIC; outline: as §1
Staphylococcus aureus [19] = test: Minimum inhibitory concentration (MIC) against gram positive bacteria Staphylococcus aureus H-228.; format: functional; settings: Staphylococcus aureus; read-out: MIC; outline: as §1
[20] = Number of mice which show positive phototoxic reaction in 5 mice at subcutaneous dose; format: functional, Mus musculus; outline: as §3
Pseudomonas aeruginosa [21] = test: In vivo efficacy (orally) against Pseudomonas aeruginosa in mouse protection test; format: functional; settings: Pseudomonas aeruginosa, po; read-out: PD50; outline: as §2
[22] = Number of mice which show positive phototoxic reaction in 5 mice at peroral dose; format: functional, Mus musculus; outline: as §3
Enterobacter cloacae = test: Minimum inhibitory concentration (MIC) against gram negative bacteria Enterobacter cloacae MA-2646.; format: functional
Mus musculus [23] = species on record: Mus musculus; test: Days of the first positive reaction in […] mice.; format: functional
Outline: (§4)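 Phototoxic skin reaction test in depilated female CD-1 mice. A single oral dose (gavage) or subcutaneous dose was given, followed 1 h later by 3 h of UVA exposure (320–400 nm). The regimen was repeated for up to 4 consecutive days, with initial doses of 30, 100 and 300 mg/kg. PTD50 was derived by the probit method. The first day of positive reaction and the no-effect dose were taken from the raw data.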

Mus musculus [24] = species on record: Mus musculus; test: Number of mice which show positive phototoxic reaction in 5 mice; format: functional
Mus musculus [25] = species on record: Mus musculus; test: Number of mice which show positive phototoxic reaction.; format: functional; outline: as §4

## CCn1cc(C(=O)O)c(=O)c2cc(F)c(N3CCNCC3)cc21 [NORFLOXACIN]
Escherichia coli [1]
  MIC: 0.025 µg/mL (≈ 0.0783 µM)
Pseudomonas aeruginosa [2]
  ED50: 11 mg/kg
Mus musculus [3]
  MTD: 300 mg/kg
Mus musculus [4]
  PTD50: >300 mg/kg and 172 mg/kg
Streptococcus pneumoniae [5]
  ED50: 150 mg/kg
Staphylococcus aureus [6]
  MIC: 0.05 µg/mL (≈ 0.157 µM)
Streptococcus pyogenes [7]
  MIC: 0.8 µg/mL (≈ 2.51 µM)
Mus musculus [8]
  No effect dose: 300 mg/kg and 100 mg/kg
Streptococcus pneumoniae [9]
  ED50: > 100 mg/kg
Pseudomonas aeruginosa [10]
  MIC: 0.2 µg/mL (≈ 0.626 µM)
Escherichia coli [11]
  ED50: 4 mg/kg
Streptococcus pyogenes [12]
  ED50: 45 mg/kg
Streptococcus pyogenes [13]
  ED50: > 100 mg/kg
Klebsiella pneumoniae
  MIC: 0.05 µg/mL (≈ 0.157 µM)
Escherichia coli [14]
  ED50: 0.6 mg/kg
Streptococcus pneumoniae [15]
  MIC: 1.6 µg/mL (≈ 5.01 µM)
Escherichia coli [16]
  MIC: 0.1 µg/mL (≈ 0.313 µM)
Enterococcus faecalis
  MIC: 1.6 µg/mL (≈ 5.01 µM)
Mus musculus [17]
  MTD: 300 mg/kg
[18]
  MIC: 0.025 µg/mL (≈ 0.0783 µM)
Staphylococcus aureus [19]
  MIC: 0.8 µg/mL (≈ 2.51 µM)
[20]
  No. of pos rxns: 5
Pseudomonas aeruginosa [21]
  ED50: 76 mg/kg
[22]
  No. of pos rxns: 0
Enterobacter cloacae
  MIC: 0.1 µg/mL (≈ 0.313 µM)

## CCNCC1CCN(c2c(F)cc3c(=O)c(C(=O)O)cn(C4CC4)c3c2F)C1 (stereo unspecified) [PD-117558]
Escherichia coli [1]
  MIC: 0.05 µg/mL (≈ 0.128 µM)
Pseudomonas aeruginosa [2]
  ED50: 40 mg/kg
Mus musculus [23]
  Day of first positve reaction: 1
Mus musculus [4]
  PTD50: <30 mg/kg
Streptococcus pneumoniae [5]
  ED50: 1.9 mg/kg
Staphylococcus aureus [6]
  MIC: 0.006 µg/mL (≈ 0.0153 µM)
Mus musculus [8]
  No effect dose: 30 mg/kg
Streptococcus pneumoniae [9]
  ED50: 3.3 mg/kg
Pseudomonas aeruginosa [10]
  MIC: 0.4 µg/mL (≈ 1.02 µM)
Escherichia coli [11]
  ED50: 4.2 mg/kg
Streptococcus pyogenes [12]
  ED50: 0.5 mg/kg
Streptococcus pyogenes [13]
  ED50: 1.8 mg/kg
Klebsiella pneumoniae
  MIC: 0.2 µg/mL (≈ 0.511 µM)
Escherichia coli [14]
  ED50: 1 mg/kg
Streptococcus pneumoniae [15]
  MIC: 0.025 µg/mL (≈ 0.0639 µM)
Mus musculus [24]
  No. of pos rxns: 5
Escherichia coli [16]
  MIC: 0.013 µg/mL (≈ 0.0332 µM)
Enterococcus faecalis
  MIC: 0.025 µg/mL (≈ 0.0639 µM)
Mus musculus [17]
  MTD: 30 mg/kg
[18]
  MIC: 0.4 µg/mL (≈ 1.02 µM)
Staphylococcus aureus [19]
  MIC: 0.05 µg/mL (≈ 0.128 µM)
Pseudomonas aeruginosa [21]
  ED50: 59 mg/kg
Enterobacter cloacae
  MIC: 0.1 µg/mL (≈ 0.255 µM)

## NC1CCCN(c2c(F)cc3c(=O)c(C(=O)O)cn(C4CC4)c3c2F)C1 (stereo unspecified)
Escherichia coli [1]
  MIC: 0.2 µg/mL (≈ 0.55 µM)
Mus musculus [23]
  Day of first positve reaction: 0
Mus musculus [4]
  PTD50: >100 mg/kg
Staphylococcus aureus [6]
  MIC: 0.025 µg/mL (≈ 0.0688 µM)
Mus musculus [25]
  No. of pos rxns: 0
Streptococcus pyogenes [7]
  MIC: 0.1 µg/mL (≈ 0.275 µM)
Mus musculus [8]
  No effect dose: 100 mg/kg
Pseudomonas aeruginosa [10]
  MIC: 0.2 µg/mL (≈ 0.55 µM)
Escherichia coli [11]
  ED50: 4.7 mg/kg
Streptococcus pyogenes [12]
  ED50: 3.4 mg/kg
Streptococcus pyogenes [13]
  ED50: 32 mg/kg
Klebsiella pneumoniae
  MIC: 0.2 µg/mL (≈ 0.55 µM)
Escherichia coli [14]
  ED50: 1.4 mg/kg
Streptococcus pneumoniae [15]
  MIC: 0.1 µg/mL (≈ 0.275 µM)
Escherichia coli [16]
  MIC: 0.2 µg/mL (≈ 0.55 µM)
Enterococcus faecalis
  MIC: 0.1 µg/mL (≈ 0.275 µM)
Mus musculus [17]
  MTD: 100 mg/kg
[18]
  MIC: 0.2 µg/mL (≈ 0.55 µM)
Staphylococcus aureus [19]
  MIC: 0.1 µg/mL (≈ 0.275 µM)
Enterobacter cloacae
  MIC: 0.2 µg/mL (≈ 0.55 µM)

## CCNCC1CCN(c2c(F)cc3c(=O)c(C(=O)O)cn(C4CC4)c3c2C(F)(F)F)C1 (stereo unspecified)
Escherichia coli [1]
  MIC: 0.4 µg/mL (≈ 0.906 µM)
Pseudomonas aeruginosa [2]
  ED50: 46 mg/kg
Mus musculus [23]
  Day of first positve reaction: 0
Mus musculus [4]
  PTD50: >100 mg/kg
Streptococcus pneumoniae [5]
  ED50: 0.9 mg/kg
Staphylococcus aureus [6]
  MIC: 0.013 µg/mL (≈ 0.0295 µM)
Streptococcus pyogenes [7]
  MIC: 0.05 µg/mL (≈ 0.113 µM)
Mus musculus [8]
  No effect dose: 100 mg/kg
Streptococcus pneumoniae [9]
  ED50: 1.4 mg/kg
Pseudomonas aeruginosa [10]
  MIC: 6.3 µg/mL (≈ 14.3 µM)
Escherichia coli [11]
  ED50: 5.3 mg/kg
Streptococcus pyogenes [12]
  ED50: 1.1 mg/kg
Streptococcus pyogenes [13]
  ED50: 1.6 mg/kg
Klebsiella pneumoniae
  MIC: 0.8 µg/mL (≈ 1.81 µM)
Escherichia coli [14]
  ED50: 1.7 mg/kg
Streptococcus pneumoniae [15]
  MIC: 0.05 µg/mL (≈ 0.113 µM)
Mus musculus [24]
  No. of pos rxns: 0
Escherichia coli [16]
  MIC: 0.2 µg/mL (≈ 0.453 µM)
Enterococcus faecalis
  MIC: 0.1 µg/mL (≈ 0.227 µM)
Mus musculus [17]
  MTD: 100 mg/kg
[18]
  MIC: 1.6 µg/mL (≈ 3.62 µM)
Staphylococcus aureus [19]
  MIC: 0.05 µg/mL (≈ 0.113 µM)
Pseudomonas aeruginosa [21]
  ED50: 93 mg/kg
Enterobacter cloacae
  MIC: 0.4 µg/mL (≈ 0.906 µM)

## NC1CCN(c2c(F)cc3c(=O)c(C(=O)O)cn(C4CC4)c3c2C(F)(F)F)C1 (stereo unspecified)
Escherichia coli [1]
  MIC: 0.05 µg/mL (≈ 0.125 µM)
Pseudomonas aeruginosa [2]
  ED50: 23 mg/kg
Mus musculus [23]
  Day of first positve reaction: 0
Mus musculus [4]
  PTD50: >300 mg/kg
Streptococcus pneumoniae [5]
  ED50: 26 mg/kg
Staphylococcus aureus [6]
  MIC: 0.05 µg/mL (≈ 0.125 µM)
Streptococcus pyogenes [7]
  MIC: 0.4 µg/mL (≈ 1 µM)
Mus musculus [8]
  No effect dose: 300 mg/kg
Streptococcus pneumoniae [9]
  ED50: 25 mg/kg
Pseudomonas aeruginosa [10]
  MIC: 1.6 µg/mL (≈ 4.01 µM)
Escherichia coli [11]
  ED50: 2.9 mg/kg
Streptococcus pyogenes [12]
  ED50: 26 mg/kg
Streptococcus pyogenes [13]
  ED50: 32 mg/kg
Klebsiella pneumoniae
  MIC: 0.2 µg/mL (≈ 0.501 µM)
Escherichia coli [14]
  ED50: 1.4 mg/kg
Streptococcus pneumoniae [15]
  MIC: 0.4 µg/mL (≈ 1 µM)
Mus musculus [24]
  No. of pos rxns: 0
Escherichia coli [16]
  MIC: 0.025 µg/mL (≈ 0.0626 µM)
Enterococcus faecalis
  MIC: 0.4 µg/mL (≈ 1 µM)
Mus musculus [17]
  MTD: 300 mg/kg
[18]
  MIC: 0.4 µg/mL (≈ 1 µM)
Staphylococcus aureus [19]
  MIC: 0.1 µg/mL (≈ 0.25 µM)
Pseudomonas aeruginosa [21]
  ED50: 53 mg/kg
Enterobacter cloacae
  MIC: 0.05 µg/mL (≈ 0.125 µM)
